Columns and labels:
[1] = system: alpha subunit of type IIA sodium channels; test: Use-dependent block, conditioning pulse protocol; type: cell-based, rat; conditions: for use-dependent block, conditioning pulse protocol (in words): Fig. 5 and 6; for use-dependent block at 200 mV: wild-type channels, conditioning pulses to 200 mV
[2] = system: alpha subunit of type IIA sodium channels; test: Fast peptide block of LqTx-modified sodium channels, whole-cell patch clamp; type: cell-based, rat; conditions: 100 nM LqTx; for k b(0 mV), blocking rate / k u(0 mV), unblocking rate: 1 mM peptide, SEM; for k b(0 mV), blocking rate: calculated from τ and Fss by Eq. 2, mean ± SEM; for k u(0 mV), unblocking rate: calculated from τ and Fss by Eq. 3, mean ± SEM; for fast block of LqTx-modified sodium channels (in words) / fraction of extrapolated peak sodium current unblocked at steady state: 1 mM peptide intracellular, 0 mV
Procedure, shortened: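 CHO cells stably expressing the channel alpha subunit, recorded 24 h after subculture; whole-cell patch clamp at 22–25°C. Pipette carries 1 mM test peptide, and recording starts about 20 min after break-in. LqTx-modified currents are elicited by steps from −80 mV to 0 mV. Decay is fit to a single exponential, with Fss = B/(A+B). kb and ku come from τ and Fss.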

sodium channels = conditions: ref Eaholtz et al., cited from earlier work
[3] = system: alpha subunit of type IIA sodium channels; test: Recovery from fast block, two-pulse voltage protocol; type: cell-based, rat; conditions: for time constant of recovery from fast block at −80 mV: interpulse −80 mV, mean ± SEM, n = 5
Procedure, shortened: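 CHO cells stably expressing the channel alpha subunit, under whole-cell clamp at 22–25°C with 1 mM test peptide in the pipette; channels LqTx-modified. Two 0-mV test pulses give the ratio I2/I1. The protocol is repeated 20× with the interpulse interval increased by Δt each time. Interpulse voltage is −80, −100, −120 or −140 mV. Recovery versus interval is fit to a single exponential for the time constant.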

[4] = 1 mM peptide, channels not modified by LqTx

## Ac-KIFMTK-NH2
[1]; [4]
  use-dependent block, conditioning pulse protocol (in words): poor use-dependent blocker
[2]
  k b(0 mV), blocking rate: 2881 ± 263 s⁻¹
  k u(0 mV), unblocking rate: 731 ± 8 s⁻¹

## ac-DIFMT-NH2
[1]; [4]
  use-dependent block, conditioning pulse protocol (in words): no effect at all
[2]
  fast block of LqTx-modified sodium channels (in words): did not produce significant fast block

## ac-KIFMK-NH2
[1]; 1 mM peptide, 100 nM LqTx, n = 6, mean ± SEM, SEM
  fractional current (I12/I1) after 10 conditioning pulses to 200 mV, LqTx-modified channels: 0.03 ± 0.02
[1]; 1.0 mM peptide, 200-mV conditioning pulses
  use-dependent block in the absence or presence of LqTx: > 95%
[1]; 1 mM peptide, channels not modified by LqTx, Fig. 5 A
  conditioning voltage of half-maximal use-dependent block: +125 mV
[1]; 1.5 mM peptide, three cells, unmodified channels
  use-dependent block with conditioning pulses more positive than 150 mV: ~100%
[1]; mean zδ divided by two (two positive charges)
  δ of use-dependent block: 0.5
[1]; −80 mV
  time for half-maximal recovery from use-dependent block: more than 90 s
Sodium channels; voltage dependence of fast block, 1998
  δ value of fast block: 0.3
[2]
  fraction of extrapolated peak sodium current unblocked at steady state: 21%
  k u(0 mV), unblocking rate: 587 ± 40 s⁻¹
[3]; 1 mM peptide, LqTx-modified channels
  time constant of recovery from fast block at −80 mV: 0.9 ms
[3]; 1 mM peptide, LqTx-modified channels, SEM
  time constant of recovery from fast block at −80 mV: 0.9 ± 0.3 ms
[3]; 1 mM peptide, LqTx-modified channels, interpulse −100 mV, n = 6
  time constant of recovery from fast block at −100 mV: 0.6 ± 0.1 ms
[3]; 1 mM peptide, LqTx-modified channels, interpulse −120 mV, n = 6
  time constant of recovery from fast block at −120 mV: 0.4 ± 0.1 ms
[3]; 1 mM peptide, LqTx-modified channels, interpulse −140 mV, n = 4
  time constant of recovery from fast block at −140 mV: 0.3 ± 0.1 ms
[3]; −80 mV
  time at which recovery from fast block was half complete: 0.9 ms

## DIFMK-NH2
[1]; [4]
  use-dependent block, conditioning pulse protocol (in words): much less effective than ac-KIFMK-NH2

## FM-NH2
[1]; [4]
  use-dependent block, conditioning pulse protocol (in words): not effective in use-dependent block

## NC(=O)[C@@H](N)Cc1ccccc1 [F-NH2, phenylalanine-amide]
[1]; [4]
  use-dependent block, conditioning pulse protocol (in words): not effective in use-dependent block

## ac-KAFAK-NH2
[1]; [4]
  use-dependent block, conditioning pulse protocol (in words): less effective
[1]; 1 mM peptide
  use-dependent block at 200 mV: > 60%
Sodium channels; 1994
  fast block of sodium channels (in words): did not produce fast block

## ac-KIQMK-NH2
[1]; [4]
  use-dependent block, conditioning pulse protocol (in words): did not produce significant block
Sodium channels; 1994
  fast block of sodium channels (in words): did not produce fast block
  use-dependent block (in words): ineffective in use-dependent block

## ac-RIFMR-NH2
[1]; [4]
  use-dependent block, conditioning pulse protocol (in words): significantly more potent than ac-KIFMK-NH2
[2]
  fast block of LqTx-modified sodium channels (in words): rapidly blocked LqTx-modified sodium currents
  k u(0 mV), unblocking rate: 222 ± 33 s⁻¹

## KIFM-NH2
[1]; [4]
  use-dependent block, conditioning pulse protocol (in words): substantial use-dependent block
[2]
  fraction of extrapolated peak sodium current unblocked at steady state: 42%
  k b(0 mV), blocking rate: 1751 ± 163 s⁻¹
  k u(0 mV), unblocking rate: 1283 ± 149 s⁻¹

## KIFMT-NH2
[1]; [4]
  use-dependent block, conditioning pulse protocol (in words): much less effective than ac-KIFMK-NH2
[2]
  fast block of LqTx-modified sodium channels (in words): rapidly blocked LqTx-modified sodium currents
  k u(0 mV), unblocking rate: 386 ± 81 s⁻¹

## cyclic KIFMK (head to tail)
[1]; [4]
  use-dependent block, conditioning pulse protocol (in words): nearly as potent in use-dependent block as ac-KIFMK-NH2
[1]; 1 mM peptide
  use-dependent block at 200 mV: ~100%
[2]
  fast block of LqTx-modified sodium channels (in words): did not exhibit significant fast block
